In general, solubility (kinetic) refers to the concentration staying in solution when a stock, usually in DMSO, is diluted into the medium. What is called AC50 is the midpoint of the concentration-response curve, whichever way the signal moves.

The text below walks through data of ChEMBL document CHEMBL1156261, “Evaluation of substituted N,N'-diarylsulfonamides as activators of the tumor cell specific M2 isoform of pyruvate kinase” (J Med Chem, 2010).

The target in series [1] is Pyruvate kinase PKLR (Homo sapiens) (UniProt P30613). Briefly: Activation of PKR assessed as pyruvate formation by fluorescent pyruvate kinase-lactate dehydrogenase coupled assay relative to control. The arrangement: concentration or dose not given beside the values.
Sequence of Pyruvate kinase PKLR (Homo sapiens) (P30613 whole entry, looked up): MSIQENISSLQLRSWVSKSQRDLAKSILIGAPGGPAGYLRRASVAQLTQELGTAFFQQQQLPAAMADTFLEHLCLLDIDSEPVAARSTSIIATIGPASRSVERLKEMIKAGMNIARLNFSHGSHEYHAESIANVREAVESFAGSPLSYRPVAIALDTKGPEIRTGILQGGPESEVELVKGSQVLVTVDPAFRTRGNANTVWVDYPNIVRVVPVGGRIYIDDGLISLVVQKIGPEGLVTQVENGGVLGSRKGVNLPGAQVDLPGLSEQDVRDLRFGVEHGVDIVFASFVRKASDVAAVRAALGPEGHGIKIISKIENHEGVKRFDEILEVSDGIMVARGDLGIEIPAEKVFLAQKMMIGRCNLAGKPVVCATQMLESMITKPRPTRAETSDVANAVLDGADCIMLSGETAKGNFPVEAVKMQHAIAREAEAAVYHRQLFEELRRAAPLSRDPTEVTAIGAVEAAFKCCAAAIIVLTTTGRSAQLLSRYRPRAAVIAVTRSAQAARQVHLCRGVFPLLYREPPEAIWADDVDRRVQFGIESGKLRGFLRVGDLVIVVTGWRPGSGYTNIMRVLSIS
Series [2] shares this target. Briefly: Activation of PKR assessed as ATP product formation by luminescent pyruvate kinase-luciferase coupled assay relative to control. Also noted: concentration or dose not given beside the values. A digest of the protocol:
(§1)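 Luciferase-coupled ATP production assay run as for PKM2: imidazole pH 7.2 buffer with KCl, MgCl2, Tween 20 and BSA, 0.1 mM ADP, 0.5 mM PEP, 1 h at r.t., Kinase-Glo luminescence. Enzyme final concentrations were PKM1 1 nM, PKL 0.1 nM, PKR 0.1 nM. % activation normalized to DMSO (neutral) and no-enzyme controls.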

For series [3] the target is unchanged. Briefly: Activation of PKL assessed as pyruvate formation by fluorescent pyruvate kinase-lactate dehydrogenase coupled assay relative to control. The arrangement: concentration or dose not given beside the values.
Series [4] shares this target. Put plainly: Activation of PKL assessed as ATP product formation by luminescent pyruvate kinase-luciferase coupled assay relative to control. The arrangement: concentration or dose not given beside the values. A digest of the protocol:
as §1

The target of series [5] is T1, Pyruvate kinase PKM (Homo sapiens, UniProt P14618). Briefly: Activation of PKM2 assessed as ATP product formation at 57 uM by luminescent pyruvate kinase-luciferase coupled assay relative to fructose-1,6-bis-phosphate. In a few lines:
(§2)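 Recombinant human PKM2 (0.1 nM final) in 50 mM imidazole pH 7.2, 50 mM KCl, 7 mM MgCl2, 0.01% Tween 20, 0.05% BSA; 0.1 mM ADP, 0.5 mM PEP; 1 h at r.t., then Kinase-Glo luciferase read of ATP formed. Activation % = (c−n)/(n−i)×100 against DMSO and no-enzyme controls; 100% ≈ 2-fold over basal signal. Max response taken at 57 μM; three separate experiments.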
Target sequence in this assay (P14618 2-531 limits assumed): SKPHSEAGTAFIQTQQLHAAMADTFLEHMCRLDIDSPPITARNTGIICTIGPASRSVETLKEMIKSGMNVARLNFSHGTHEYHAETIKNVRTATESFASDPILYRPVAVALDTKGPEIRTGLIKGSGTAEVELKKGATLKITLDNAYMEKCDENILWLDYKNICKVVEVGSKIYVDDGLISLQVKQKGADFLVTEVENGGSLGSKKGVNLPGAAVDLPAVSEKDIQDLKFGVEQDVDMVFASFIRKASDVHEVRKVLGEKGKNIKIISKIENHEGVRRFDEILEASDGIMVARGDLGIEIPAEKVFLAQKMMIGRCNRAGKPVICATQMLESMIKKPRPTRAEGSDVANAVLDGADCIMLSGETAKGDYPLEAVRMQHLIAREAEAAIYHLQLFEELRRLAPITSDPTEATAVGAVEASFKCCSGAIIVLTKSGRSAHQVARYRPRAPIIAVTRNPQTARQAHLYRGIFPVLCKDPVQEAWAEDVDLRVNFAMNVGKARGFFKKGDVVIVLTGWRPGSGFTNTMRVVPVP

Series [6] in a line: Kinetic solubility by quantitative nitrogen detection assay. In kind it is physicochemical. In a few lines: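 Kinetic solubility was determined by quantitative nitrogen detection in three separate experiments.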
Series [7] addresses T1, Pyruvate kinase PKM. Briefly: Activation of PKM1 assessed as pyruvate formation by fluorescent pyruvate kinase-lactate dehydrogenase coupled assay.
Target sequence in this assay (P14618 2-531 limits assumed): as above
Series [8] concerns the target T1, Pyruvate kinase PKM. Put plainly: Activation of PKM1 assessed as ATP product formation by luminescent pyruvate kinase-luciferase coupled assay. In a few lines:
as §1
Target sequence in this assay (P14618 2-531 limits assumed): as above

In series [9] the target is T1, Pyruvate kinase PKM. Briefly: Activation of PKM2 assessed as ATP product formation by luminescent pyruvate kinase-luciferase coupled assay. A digest of the protocol: as §2
Target sequence in this assay (P14618 whole entry): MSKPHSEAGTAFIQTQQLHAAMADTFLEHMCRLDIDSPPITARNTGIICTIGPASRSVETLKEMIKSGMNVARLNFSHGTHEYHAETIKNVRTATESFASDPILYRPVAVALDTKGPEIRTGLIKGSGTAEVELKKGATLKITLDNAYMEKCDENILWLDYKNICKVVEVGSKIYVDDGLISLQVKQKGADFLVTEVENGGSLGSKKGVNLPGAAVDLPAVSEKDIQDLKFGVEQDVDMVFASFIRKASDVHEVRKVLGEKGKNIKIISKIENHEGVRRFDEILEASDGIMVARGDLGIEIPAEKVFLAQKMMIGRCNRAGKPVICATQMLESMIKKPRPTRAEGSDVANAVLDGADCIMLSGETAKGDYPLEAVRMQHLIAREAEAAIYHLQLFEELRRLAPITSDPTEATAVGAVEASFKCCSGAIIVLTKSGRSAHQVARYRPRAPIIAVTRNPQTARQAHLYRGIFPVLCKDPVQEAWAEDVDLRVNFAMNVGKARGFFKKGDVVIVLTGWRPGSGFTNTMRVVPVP
Series [10] has as its target T1, Pyruvate kinase PKM. Put plainly: Activation of PKM2 assessed as reduction of Km for phosphoenolpyruvate relative to untreated control. In a few lines:
(§3)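 Steady-state kinetics were measured by the PK–LDH coupled assay at about 22 °C with 10 nM PKM2, 200 mM KCl and 15 mM MgCl2. One substrate (PEP or ADP) was varied with the other held at 4.0 mM, with or without activator. Fluorescence was converted to pmol NADH by a standard curve; initial rates (pmol/min) were fit for KM.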
Target sequence in this assay (P14618 2-531 limits assumed): as the sequence (P14618 2-531 limits assumed) above

Series [11] addresses T1, Pyruvate kinase PKM. Briefly: Activation of PKM2 in presence of excess of phosphoenolpyruvate level.
Target sequence in this assay (P14618 2-531 limits assumed): as above
Series [12] deals with T1, Pyruvate kinase PKM. Briefly: Activation of PKM2 assessed as effect on Km for ADP relative to untreated control. In a few lines:
as §3
Target sequence in this assay (P14618 2-531 limits assumed): as above

In series [13] the target is T1, Pyruvate kinase PKM. Put plainly: Activation of PKM2 assessed as pyruvate formation by fluorescent pyruvate kinase-lactate dehydrogenase coupled assay. A digest of the protocol:
(§4)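 Kinetic PK–LDH coupled read: 10 nM hPK-M2 with 1 μM LDH in 50 mM Tris-Cl pH 8.0, 200 mM KCl, 15 mM MgCl2, 0.1 mM PEP, 4.0 mM ADP, 0.2 mM NADH. NADH fluorescence decrease was read at 30 s intervals over 3–6 min.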
Target sequence in this assay (P14618 whole entry): as the sequence (P14618 whole entry) above

Series [14] concerns the target T1, Pyruvate kinase PKM. Briefly: Activation of PKM2 assessed as pyruvate formation by fluorescent pyruvate kinase-lactate dehydrogenase coupled assay relative to fructose-1,6-bis-phosphate. In a few lines: as §4

≈ marks a conversion by molar mass, not a printed value. Calls of active or inactive are those of the source.

With `O=S(=O)(c1ccc2c(c1)OCCO2)N1CCN(S(=O)(=O)c2c(F)cccc2F)CC1`, the Activity in series [1] was under 30%; in series [2] it was under 30%; in series [3] it was under 30%; in series [4] it was under 30%; at Pyruvate kinase PKM [5] it was 94.4%. Further, in series [6], the kinetic solubility is under 1.1 µM. The outcome at Pyruvate kinase PKM [7] and on Pyruvate kinase PKM [8] was inactive.
As to `Nc1cccc(S(=O)(=O)N2CCN(S(=O)(=O)c3c(F)cccc3F)CC2)c1`, the Activity in series [1] is under 30%; in [2] it was under 30%; in series [3], under 30%; in [4] it was under 30%; at Pyruvate kinase PKM [5] it was 84.4%. For the same molecule, on Pyruvate kinase PKM [9] (read-out: AC50), the AC50 was determined as 99 nM. In [6], this molecule had a solubility (kinetic) of 5.7 µM (≈ 2.38 µg/mL). For the same molecule, the outcome on Pyruvate kinase PKM [7] and at Pyruvate kinase PKM [8] was inactive.
For the molecule `COc1cc(F)c(S(=O)(=O)N2CCN(S(=O)(=O)c3cccc(N)c3)CC2)c(F)c1`, the Activity in [1] was under 30%; in series [2], under 30%; in [3], under 30%; in series [4], under 30%; on Pyruvate kinase PKM [5] it was 90.5%. For the same molecule, the AC50 on Pyruvate kinase PKM [9] (read-out: AC50) stood at 26 nM. This molecule registered a kinetic solubility in series [6] of under 0.7 µM. In addition, the result at Pyruvate kinase PKM [7] and on Pyruvate kinase PKM [8] was inactive.
Take `COc1ccc(S(=O)(=O)N2CCN(S(=O)(=O)c3ccc4c(c3)OCCO4)CC2)cc1`: the Activity in series [1] is under 30%; in series [2], under 30%; in [3] it was under 30%; in series [4] it was under 30%; at Pyruvate kinase PKM [5] it was 92.2%; on Pyruvate kinase PKM [14], 150%. Besides, the fold change (FC) on Pyruvate kinase PKM [10] turned out to be 10. Moreover, the result on Pyruvate kinase PKM [11], at Pyruvate kinase PKM [12], at Pyruvate kinase PKM [7] and at Pyruvate kinase PKM [8] was inactive. Further, the AC50 on Pyruvate kinase PKM [13] stood at 750 nM.
Take `Nc1cccc(S(=O)(=O)N2CCN(S(=O)(=O)c3ccc4c(c3)OCCO4)CC2)c1`: the Activity in [1] is under 30%; in series [2] it was under 30%; in [3], under 30%; in series [4], under 30%; on Pyruvate kinase PKM [5], 83.7%. Further, at Pyruvate kinase PKM [9] (read-out: AC50), the concentration at half-maximal activity (AC50) worked out at 43 nM. The molecule further displayed a solubility (kinetic) in series [6] of 7.3 µM (≈ 3.21 µg/mL). For the same molecule, the outcome on Pyruvate kinase PKM [7] and at Pyruvate kinase PKM [8] was inactive.
As to `COc1cc(F)c(S(=O)(=O)N2CCCN(S(=O)(=O)c3cccc(N)c3)CC2)c(F)c1`, the Activity was under 30% in series [1]; under 30% in series [2]; under 30% in series [3]; under 30% in series [4]; 92.5% at Pyruvate kinase PKM [5]. In addition, the AC50 at Pyruvate kinase PKM [9] (read-out: AC50) was 223 nM. The same molecule had a kinetic solubility in series [6] of 26.3 µM (≈ 12.1 µg/mL). The outcome on Pyruvate kinase PKM [7] and on Pyruvate kinase PKM [8] was inactive.
With `Nc1cccc(S(=O)(=O)N2CCCN(S(=O)(=O)c3ccc4c(c3)OCCO4)CC2)c1`, the Activity in series [1] is under 30%; in [2], under 30%; in [3], under 30%; in [4] it was under 30%; on Pyruvate kinase PKM [5] it was 81.7%. In series [6], this molecule returned a solubility (kinetic) of 51.2 µM (≈ 23.2 µg/mL). Besides, the result at Pyruvate kinase PKM [7] and at Pyruvate kinase PKM [8] was inactive.
`O=C(c1ccc2c(c1)OCCO2)N1CCN(S(=O)(=O)c2c(F)cccc2F)CC1`: the Activity in series [1], in series [2], in series [3] and in [4] was under 30% in each case. Further, on Pyruvate kinase PKM [9], the AC50 result was “Not Active”. Also, the result on Pyruvate kinase PKM [5], on Pyruvate kinase PKM [7] and on Pyruvate kinase PKM [8] was inactive.
Take `O=P(O)(O)OC[C@H]1O[C@@](O)(COP(=O)(O)O)[C@@H](O)[C@@H]1O`: on Pyruvate kinase PKM [11], the result was inactive.
As to `O=S(=O)(c1ccc2c(c1)OCCO2)N1CCCN(S(=O)(=O)c2c(F)cccc2F)CC1`, the Activity in series [1] is under 30%; in [2] it was under 30%; in [3], under 30%; in series [4], under 30%; at Pyruvate kinase PKM [5], 120%. The molecule further returned a kinetic solubility in series [6] of 5.6 µM (≈ 2.66 µg/mL). Moreover, the result on Pyruvate kinase PKM [7] and on Pyruvate kinase PKM [8] was inactive.
Take `O=S(=O)(NCC1CN(S(=O)(=O)c2ccc3c(c2)OCCO3)C1)c1c(F)cccc1F`: the Activity in [1] was under 30%; in [2], under 30%; in series [3], under 30%; in series [4], under 30%; on Pyruvate kinase PKM [5], 93.3%. Also, the AC50 on Pyruvate kinase PKM [9] (read-out: AC50) was 4470 nM. Further, the outcome on Pyruvate kinase PKM [7] and at Pyruvate kinase PKM [8] was inactive.
For `O=S(=O)(NC1CCN(S(=O)(=O)c2ccc3c(c2)OCCO3)CC1)c1c(F)cccc1F`, the Activity in series [1] is under 30%; in [2] it was under 30%; in series [3] it was under 30%; in [4], under 30%; on Pyruvate kinase PKM [5] it was 101%. Further, the AC50 at Pyruvate kinase PKM [9] (read-out: AC50) was determined as 3690 nM. Also, the result at Pyruvate kinase PKM [7] and on Pyruvate kinase PKM [8] was inactive.
In the case of `O=S(=O)(NCCNS(=O)(=O)c1c(F)cccc1F)c1ccc2c(c1)OCCO2`, the Activity was under 30% in [1]; under 30% in series [2]; under 30% in [3]; under 30% in series [4]; 60.3% at Pyruvate kinase PKM [5]. Besides, the AC50 on Pyruvate kinase PKM [9] (read-out: AC50) was over 15000 nM. The result at Pyruvate kinase PKM [7] and on Pyruvate kinase PKM [8] was inactive.
